Reference: ChEMBL document CHEMBL5380804, “Discovery of 2-(3-Benzamidopropanamido)thiazole-5-carboxylate Inhibitors of the Kinesin HSET (KIFC1) and the Development of Cellular Target Engagement Probes” (J Med Chem, 2023)
Each block holds one compound with its values, some of them ahead of it.

Key:
[1] = target: T1, Kinesin-like protein KIFC1 (Homo sapiens, UniProt Q9BW19); test: Binding affinity to N-terminal His-tagged full length recombinant human HSET assessed as dissociation constant incubated for 3 hrs in presence of 70 ug/ml of microtubules by fluorescence polarization assay
T1 sequence (Q9BW19 whole entry): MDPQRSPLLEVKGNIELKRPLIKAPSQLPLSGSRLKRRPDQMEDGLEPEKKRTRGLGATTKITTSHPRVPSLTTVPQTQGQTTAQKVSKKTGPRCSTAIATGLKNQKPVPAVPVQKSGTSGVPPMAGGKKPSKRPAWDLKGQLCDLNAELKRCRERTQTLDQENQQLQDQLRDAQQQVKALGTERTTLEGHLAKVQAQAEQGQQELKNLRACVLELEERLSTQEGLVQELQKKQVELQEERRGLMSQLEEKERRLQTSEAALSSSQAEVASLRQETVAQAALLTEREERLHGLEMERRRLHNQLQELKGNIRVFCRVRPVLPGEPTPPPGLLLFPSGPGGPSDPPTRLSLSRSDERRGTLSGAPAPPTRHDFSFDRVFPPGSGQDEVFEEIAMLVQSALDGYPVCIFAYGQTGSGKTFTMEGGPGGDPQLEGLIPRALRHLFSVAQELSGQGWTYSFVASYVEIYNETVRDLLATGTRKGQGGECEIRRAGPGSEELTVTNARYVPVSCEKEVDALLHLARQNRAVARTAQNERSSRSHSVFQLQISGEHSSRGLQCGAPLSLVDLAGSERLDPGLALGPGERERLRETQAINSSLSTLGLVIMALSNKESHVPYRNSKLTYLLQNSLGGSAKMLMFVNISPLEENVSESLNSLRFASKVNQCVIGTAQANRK
How it was run: (§1)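 Full-length human N-His HSET titrated from 2000 to 0.5 nM. Preincubated 10 min with paclitaxel-stabilized preformed microtubules or reconstitution buffer, then added to 2.5 nM sulfoCy5 probe. Buffer: 20 mM HEPES pH 7.5, 200 mM NaCl, 10 mM MgCl2, 1 mM TCEP, 0.1 mM Triton X-100, 5% glycerol.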

[2] = target: T1, Kinesin-like protein KIFC1; test: Binding affinity to N-terminal His-tagged full length recombinant human HSET assessed as dissociation constant incubated for 3 hrs in presence of 7 ug/ml of microtubules by fluorescence polarization assay; how it was run: as §1
[3] = target: T1, Kinesin-like protein KIFC1; test: Displacement of FP-Probe from N-terminal His-tagged full length recombinant human HSET incubated for 2 hrs by fluorescence polarization based competitive binding assay
How it was run: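 Competitive FP assay with 400 nM full-length human N-His HSET and 2.5 nM sulfoCy5 probe in 20 mM HEPES pH 7.5, 200 mM NaCl, 10 mM MgCl2, 1 mM TCEP, 0.1 mM Triton X-100, 5% glycerol. 11-point compound series from 100 to 0.001 μM final.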

[4] = target: T2, Kinesin-like protein KIFC1 (Homo sapiens) (UniProt Q9BW19); test: Inhibition of N-terminal His-tagged full length recombinant human HSET assessed as inhibition of microtubule-stimulated ATPase activity incubated for 10 mins in presence of ultra-ATP by ADP-Glo kinase assay relative to control
T2 sequence (whole entry): T1 sequence (Q9BW19 whole entry)

[5] = target: T2, Kinesin-like protein KIFC1 (Homo sapiens); test: Binding affinity to HSET in human DLD-1 with HSET knockout assessed as fold increase in signal at 3 uM incubated for 45 mins by Alexa-488 fluorophore staining immunofluorescence analysis; format: cell-based
How it was run: (§2)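 DLD1 4N cells and CRISPR HSET-knockout DLD1 cells pretreated 2 h with 8 μM pro-TAME, then 45 min with 3 μM TCO click probe plus 8 μM MG-132 in DMEM/1% FBS. After washes, fixed in 4% PFA and reacted with 400 nM tetrazine-Cy5 for 10 min at room temperature. Stained for pericentrin, KIFC1 (Alexa-488) and DAPI; confocal 40× imaging; signal expressed relative to tetrazine-Cy5 alone.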

[6] = target: T2, Kinesin-like protein KIFC1 (Homo sapiens); test: Binding affinity to HSET in human DLD-1 assessed as fold increase in signal at 3 uM incubated for 45 mins by Alexa-488 fluorophore staining immunofluorescence analysis; format: cell-based; how it was run: as §2
[7] = target: T2, Kinesin-like protein KIFC1 (Homo sapiens); test: Displacement of CCT369834 probe from HSET in human DLD-1 cells assessed as decrease in localization of CCT369834 probe at 0.1 to 10 uM incubated for 45 mins by TZ-Cy5 staining immunofluorescence analysis; format: cell-based; conditions: dose 0.1-10 µM
How it was run: (§3)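 Target engagement in DLD1 4N cells, with HSET-knockout DLD1 as negative control. Cells pretreated 2 h with 8 μM pro-TAME, then given 3 μM TCO probe alone or with competitor plus 8 μM MG-132 in 1% FBS medium for 45 min. Washed, PFA-fixed, then 400 nM tetrazine-Cy5 for 10 min. Stained for pericentrin, KIFC1 and DAPI, followed by confocal 3D segmentation of mitotic poles. Cy5/KIFC1 pole intensity ratio, with KO signal subtracted, normalized to probe-alone control; n > 100 cells per replicate, two replicates per concentration.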

[8] = target: T2, Kinesin-like protein KIFC1 (Homo sapiens); test: Displacement of CCT369834 probe from HSET in human DLD-1 cells assessed as decrease in localization of CCT369834 probe at 0.1 to 10 uM incubated for 45 mins by Alexa-488 fluorophore staining immunofluorescence analysis; format: cell-based; conditions: dose 0.1-10 µM; how it was run: as §3
[9] = target: T2, Kinesin-like protein KIFC1 (Homo sapiens); test: Displacement of CCT369834 probe from HSET in human DLD-1 cells assessed as decrease in localization of CCT369834 probe at 0.1 to 10 uM incubated for 45 mins by DAPI staining immunofluorescence analysis; format: cell-based; conditions: dose 0.1-10 µM; how it was run: as §3

Kd [1]: 332 nM | Kd [2]: 315 nM
Structure (SMILES): CCCOC(=O)c1sc(NC(=O)C[C@H](CCCNC(=O)CCCCC[N+]2=C(/C=C/C=C/C=C3/N(C)c4ccc(S(=O)(=O)O)cc4C3(C)C)C(C)(C)c3cc(S(=O)(=O)O)ccc32)NC(=O)c2cccc(-c3noc(C)n3)c2)nc1C

IC50 [3]: 109 nM
Structure (SMILES): CCOC(=O)c1sc(NC(=O)CCNC(=O)c2cccc(-c3noc(C)n3)c2)nc1C

inhibition [4]: 47%
Structure (SMILES): CCOC(=O)c1sc(NC(=O)CCNC(=O)C2CCCC(C)C2)nc1C (stereo not given)

fold change (FC) [5]: 7 | fold change (FC) [6]: 14
Structure (SMILES): CCCOC(=O)c1sc(NC(=O)C[C@H](CCCN(C)CC#CCNC(=O)O[C@@H]2CC/C=C/CCC2)NC(=O)c2cccc(-c3noc(C)n3)c2)nc1C

Activity [7]: Dose-Dependent Effect | Activity [8]: Dose-Dependent Effect | Activity [9]: Dose-Dependent Effect
Structure (SMILES): CCCOC(=O)c1sc(NC(=O)C[C@H](CCCN(C)C)NC(=O)c2cccc(-c3noc(C)n3)c2)nc1C

inhibition [4]: 47%
Structure (SMILES): CCOC(=O)c1sc(NC(=O)CCNC(=O)c2ccccc2)nc1C
